These results are taken from ChEMBL document CHEMBL4033795, “Design, Synthesis, and Structure-Activity Relationship Study of 2-Oxo-3,4-dihydropyrimido[4,5- d]pyrimidines as New Colony Stimulating Factor 1 Receptor (CSF1R) Kinase Inhibitors” (J Med Chem, 2018).

The target in series [1] is Macrophage colony-stimulating factor 1 receptor (Homo sapiens, UniProt P07333). Nature of the series: Inhibition of recombinant human His-tagged CSF1R cytoplasmic domain (538 to 910 residues) expressed in baculovirus using tyr4 peptide as substrate after 1 hr by FRET-based Z'-Lyte assay. In a few lines:
(§1)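 Z′-Lyte FRET assay with CSF1R or EGFR and 2 μM Tyr4 peptide substrate in 1× kinase buffer. ATP was supplied as a 100 μM solution, a stock and not the final concentration. Compounds were 3-fold serially diluted in DMSO. Reaction ran 1 h at room temperature, followed by 1 h development and a stop reagent. Phospho-peptide, no-ATP and DMSO controls were included. IC50 by curve fitting; mean of at least three independent experiments.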

The test system of series [2] is Rattus norvegicus. Nature of the series: AUC (0 to infinity) in Sprague-Dawley rat at 25 mg/kg administered via oral gavage measured up to 72 hrs by LC/MS analysis. It is filed as ADME, organism-based. The arrangement: dose 25 mg/kg, route oral, time infinity. As to conditions: in vivo. In a few lines: (§2)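 Male Sprague-Dawley rats, 4–6 weeks old, acclimatised 1 week, were dosed iv at 5 mg/kg or by oral gavage at 25 mg/kg. Vehicle was 2% DMSO, 4% EtOH, 4% castor oil, 90% H2O. Blood was drawn by orbital sinus puncture from 2 min to 72 h into heparinized tubes. Plasma was assayed by LC/MS with propranolol as internal standard. Three animals per group.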

Series [3] can be described thus: AUC (0 to infinity) in Sprague-Dawley rat at 5 mg/kg, iv measured up to 72 hrs by LC/MS analysis. It is filed as ADME, organism-based. More on the design: dose 5 mg/kg, time infinity, route intravenous. As to conditions: in vivo. The essentials: as §2
Series [4] in a line: Cmax in Sprague-Dawley rat at 25 mg/kg administered via oral gavage measured up to 72 hrs by LC/MS analysis. It is filed as ADME, organism-based. More on the design: dose 25 mg/kg, route oral. Conditions: in vivo. In a few lines: as §2
Series [5] can be described thus: Half life in Sprague-Dawley rat at 25 mg/kg administered via oral gavage measured up to 72 hrs by LC/MS analysis. The class given is ADME, organism-based. Conditions: in vivo. The essentials:
as §2

Series [6] is described as follows: Half life in Sprague-Dawley rat at 5 mg/kg, iv measured up to 72 hrs by LC/MS analysis. The class given is ADME, organism-based. As to conditions: in vivo. The essentials: as §2
Series [7] has as its system Rattus norvegicus. Kind of series: Apparent clearance in Sprague-Dawley rat at 25 mg/kg administered via oral gavage measured up to 72 hrs by LC/MS analysis. The class given is ADME, organism-based. Conditions: in vivo, iv, 5 mg/kg, in the assay text read “5 mg/kg administered intravenously” for “25 mg/kg administered via oral gavage”. In a few lines:
as §2

A short description of series [8]: Oral bioavailability in Sprague-Dawley rat at 25 mg/kg administered via gavage measured up to 72 hrs by LC/MS analysis. The class given is ADME, organism-based. Conditions: in vivo. In a few lines:
as §2

The target in series [9] is Epidermal growth factor receptor (Homo sapiens, UniProt P00533). Kind of series: Inhibition of recombinant human wild type GST-tagged EGFR cytoplasmic domain (668 to 1210 residues) expressed in baculovirus using tyr4 peptide as substrate after 1 hr by FRET-based Z'-Lyte assay.
Sequence of Epidermal growth factor receptor (P00533 whole entry, the tested form may be a part): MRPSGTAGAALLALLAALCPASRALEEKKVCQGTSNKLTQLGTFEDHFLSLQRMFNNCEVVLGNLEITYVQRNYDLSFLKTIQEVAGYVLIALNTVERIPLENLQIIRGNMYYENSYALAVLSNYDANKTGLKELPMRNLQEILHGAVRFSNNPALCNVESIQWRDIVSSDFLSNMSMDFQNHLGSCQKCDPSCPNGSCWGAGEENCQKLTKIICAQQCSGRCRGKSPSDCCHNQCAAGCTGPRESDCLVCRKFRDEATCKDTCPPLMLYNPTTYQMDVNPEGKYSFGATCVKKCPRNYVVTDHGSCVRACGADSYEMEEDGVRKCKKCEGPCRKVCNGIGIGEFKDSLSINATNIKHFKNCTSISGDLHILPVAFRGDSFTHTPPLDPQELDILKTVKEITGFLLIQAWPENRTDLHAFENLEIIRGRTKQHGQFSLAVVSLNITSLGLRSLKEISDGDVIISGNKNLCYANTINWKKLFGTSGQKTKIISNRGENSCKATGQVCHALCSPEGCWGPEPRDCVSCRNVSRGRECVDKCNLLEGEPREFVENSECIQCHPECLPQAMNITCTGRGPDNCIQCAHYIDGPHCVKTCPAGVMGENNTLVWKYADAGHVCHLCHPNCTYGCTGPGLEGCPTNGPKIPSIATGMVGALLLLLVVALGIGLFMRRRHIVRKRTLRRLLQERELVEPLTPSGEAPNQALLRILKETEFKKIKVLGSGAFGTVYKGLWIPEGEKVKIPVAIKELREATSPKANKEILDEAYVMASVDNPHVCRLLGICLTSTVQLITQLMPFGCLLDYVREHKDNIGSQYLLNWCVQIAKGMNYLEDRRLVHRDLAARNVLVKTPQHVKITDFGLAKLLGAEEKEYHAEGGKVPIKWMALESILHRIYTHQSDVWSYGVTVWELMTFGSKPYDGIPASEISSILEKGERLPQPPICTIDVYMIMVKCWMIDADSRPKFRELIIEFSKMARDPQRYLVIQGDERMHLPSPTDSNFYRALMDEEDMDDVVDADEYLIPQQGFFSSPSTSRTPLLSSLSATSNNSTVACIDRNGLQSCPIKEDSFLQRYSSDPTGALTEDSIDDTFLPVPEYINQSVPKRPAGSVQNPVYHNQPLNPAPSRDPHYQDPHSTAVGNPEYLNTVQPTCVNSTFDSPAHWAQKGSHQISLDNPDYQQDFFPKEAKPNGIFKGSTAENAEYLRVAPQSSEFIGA
The species named for series [10] is Homo sapiens. Nature of the series: Selectivity ratio of IC50 for recombinant human wild type GST-tagged EGFR cytoplasmic domain (668 to 1210 residues) expressed in baculovirus to IC50 for recombinant human His-tagged CSF1R cytoplasmic domain (538 to 910 residues) expressed in baculovirus. In a few lines:
as §1

Sequence of Macrophage colony-stimulating factor 1 receptor (P07333 whole entry, the tested form may be a part): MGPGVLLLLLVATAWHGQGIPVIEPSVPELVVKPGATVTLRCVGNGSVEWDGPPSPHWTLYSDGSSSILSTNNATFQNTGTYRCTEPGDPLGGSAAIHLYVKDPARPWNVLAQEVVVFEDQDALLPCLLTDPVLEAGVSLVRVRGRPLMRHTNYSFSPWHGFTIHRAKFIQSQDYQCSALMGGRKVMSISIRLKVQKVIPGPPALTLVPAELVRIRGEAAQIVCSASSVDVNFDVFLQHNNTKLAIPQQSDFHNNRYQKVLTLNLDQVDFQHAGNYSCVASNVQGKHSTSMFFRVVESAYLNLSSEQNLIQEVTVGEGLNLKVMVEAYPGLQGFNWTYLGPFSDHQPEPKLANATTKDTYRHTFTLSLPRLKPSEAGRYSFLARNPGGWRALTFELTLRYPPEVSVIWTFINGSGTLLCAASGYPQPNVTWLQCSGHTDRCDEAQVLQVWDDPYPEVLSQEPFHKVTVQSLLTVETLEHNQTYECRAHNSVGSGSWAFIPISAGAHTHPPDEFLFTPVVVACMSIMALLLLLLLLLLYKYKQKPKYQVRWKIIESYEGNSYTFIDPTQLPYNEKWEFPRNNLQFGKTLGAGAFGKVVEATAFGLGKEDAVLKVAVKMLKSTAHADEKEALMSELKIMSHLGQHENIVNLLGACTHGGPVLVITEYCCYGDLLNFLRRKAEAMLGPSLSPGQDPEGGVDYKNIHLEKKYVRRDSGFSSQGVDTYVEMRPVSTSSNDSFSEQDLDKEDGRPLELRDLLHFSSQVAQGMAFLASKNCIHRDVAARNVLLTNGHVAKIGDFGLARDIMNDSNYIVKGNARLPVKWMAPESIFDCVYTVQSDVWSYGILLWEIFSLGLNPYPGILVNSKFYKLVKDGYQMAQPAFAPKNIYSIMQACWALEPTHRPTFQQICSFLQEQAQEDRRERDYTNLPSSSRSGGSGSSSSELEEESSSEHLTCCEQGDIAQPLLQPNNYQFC

The IC50 is the concentration that inhibits the measured activity by half. As a reminder, the AUC is the area under the concentration-time curve, a measure of exposure. A word on the AUC(0-inf): it is the area under the concentration-time curve extrapolated to infinity. For orientation: Cmax means the highest concentration seen after dosing. One may read the half-life as how long it takes for the measured level to halve. Read a high half-life as slow loss. What is called bioavailability is the share of a dose that reaches the circulation, judged against a reference dose that is usually intravenous. A lower bioavailability goes with little systemic uptake. Turning to `CCC(=O)N1CC[C@H](N2C(=O)N(c3cc(OC)ccc3Cl)Cc3cnc(Nc4ccc(N5CCN(C)CC5)c(C)c4)nc32)C1`, the IC50 in [1] is 2.1 nM. This compound also registered an AUC in series [2] of 5311 ng·h/mL. The AUC(0-inf) in series [3] turned out to be 2770 ng·h/mL. The compound also gave a Cmax in series [4] of 988 ng/mL. Also, the half-life was 1.89 h in series [5] and 3.48 h in series [6]. For the same compound, the “CL(app)” value in [7] worked out at 30.7 mL/min/kg. Also, the bioavailability in series [8] worked out at 38.6%.
Take `CCC(=O)N1CC[C@H](N2C(=O)N(c3cc(OC)ccc3F)Cc3cnc(Nc4ccc(N5CCN(C)CC5)c(C)c4)nc32)C1`: the results for the IC50 in series [1] and in [9] were 2 nM and 362 nM, respectively. The compound also returned an AUC in series [2] of 1630 ng·h/mL. The same compound showed an AUC(0-inf) in series [3] of 1900 ng·h/mL. The same compound gave a Cmax in series [4] of 396 ng/mL. For the same compound, the figures for the half-life in series [5] and in series [6] were 1.6 h and 2.3 h, respectively. In [7], the “CL(app)” value was found to be 44 mL/min/kg. The compound also yielded a bioavailability in series [8] of 17.1%. Further, the Ratio IC50 in series [10] lay within 99 to 200.
